# Experimental data reported in ChEMBL document CHEMBL1132613 (J Med Chem, 1999).
# How the values were obtained:
# [1] = target: 5-hydroxytryptamine receptor 2A (Homo sapiens, UniProt P28223); test: Compound was tested for the displacement of [125I]-DOI from clone human 5-hydroxytryptamine 2A receptor
# How it was run: (§1)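 Membranes from AV12 hamster fibroblasts stably expressing human 5-HT2A or 5-HT2C. [125I]DOI was about 0.07–0.15 nM final. Buffer was 50 mM Tris-HCl pH 7.4 with 10 μM pargyline, 9.75 mM MgCl2, 0.5 mM Na2-EDTA and 0.1% Na ascorbate. Incubation was 30 min at 37 °C with about 40 μg protein (2A) or 30 μg (2C). Nonspecific binding used 1 μM ketanserin (2A) or 10 μM mianserin (2C). Read by gamma counting; sigmoid nonlinear regression.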
# [2] = target: T1, 5-hydroxytryptamine receptor 2C (Homo sapiens, UniProt P28335); test: Compound was tested for the displacement of [125I]DOI from cloned human 5-hydroxytryptamine 2C receptor; how it was run: as §1
# T1 sequence (P28335 whole entry): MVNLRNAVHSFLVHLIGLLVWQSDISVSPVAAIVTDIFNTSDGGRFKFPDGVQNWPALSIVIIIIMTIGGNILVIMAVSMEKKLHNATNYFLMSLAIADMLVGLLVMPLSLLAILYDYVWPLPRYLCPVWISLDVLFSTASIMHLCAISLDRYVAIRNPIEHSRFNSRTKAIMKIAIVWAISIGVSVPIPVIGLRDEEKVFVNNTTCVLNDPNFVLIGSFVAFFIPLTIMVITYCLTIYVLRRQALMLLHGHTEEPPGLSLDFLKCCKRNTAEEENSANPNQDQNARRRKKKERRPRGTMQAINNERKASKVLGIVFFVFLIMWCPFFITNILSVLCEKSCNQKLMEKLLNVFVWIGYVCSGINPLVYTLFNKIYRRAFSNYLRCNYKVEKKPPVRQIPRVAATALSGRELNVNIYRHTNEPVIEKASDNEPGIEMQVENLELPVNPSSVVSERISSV
# [3] = target: 5-hydroxytryptamine receptor 2B (Homo sapiens, UniProt P41595); test: Compound was tested for the displacement of [3H]5-HT from clone human 5-hydroxytryptamine 2B receptor
# 5-hydroxytryptamine receptor 2B, sequence (P41595 whole entry): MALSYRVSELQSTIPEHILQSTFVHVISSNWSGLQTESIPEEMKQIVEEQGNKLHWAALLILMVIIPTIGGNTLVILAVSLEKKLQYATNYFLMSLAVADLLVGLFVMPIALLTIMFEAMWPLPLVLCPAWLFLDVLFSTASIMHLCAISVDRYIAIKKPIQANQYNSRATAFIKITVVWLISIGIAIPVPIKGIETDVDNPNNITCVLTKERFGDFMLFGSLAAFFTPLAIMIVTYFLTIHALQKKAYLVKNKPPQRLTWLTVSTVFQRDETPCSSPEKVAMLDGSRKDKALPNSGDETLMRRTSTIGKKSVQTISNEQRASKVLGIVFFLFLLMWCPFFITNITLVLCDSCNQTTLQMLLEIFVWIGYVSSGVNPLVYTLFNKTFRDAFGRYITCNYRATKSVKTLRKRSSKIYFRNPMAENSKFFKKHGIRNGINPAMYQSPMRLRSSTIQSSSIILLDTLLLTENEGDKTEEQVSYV
# How it was run: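 Membranes from AV12 cells stably expressing human 5-HT2B, 100–150 μg protein. [3H]-5-HT was about 2 nM (1.7–2.5 nM) final. Buffer was 50 mM Tris pH 7.4 with 3 mM CaCl2, 10 μM pargyline and 0.1% ascorbic acid. Drug dilutions spanned 6 log units. Incubation was 15 min at 37 °C. Nonspecific binding used 10 μM 5-HT or 1-NP. PEI-soaked GF/B filtration, scintillation counting, triplicate, sigmoid nonlinear regression.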
# [4] = test system: Rattus norvegicus; test: Percentage of animals failing to emit 50 lever presses within 15 min in DOI trained rats at a compound dose of 16 mg/kg; type: functional
# How it was run: (§2)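 Male Sprague–Dawley rats (200–220 g) in a two-lever, FR50 food-reinforced task. Rats were trained to discriminate saline from LSD tartrate (0.08 mg/kg), DOI HCl (0.4 mg/kg) or LY293284 (0.025 mg/kg) in 15-min sessions. %SDL is the share of rats making over 80% of presses on the drug lever. %D is the share failing to make 50 presses within 15 min. ED50 by Litchfield–Wilcoxon log-probit.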
# [5] = test system: Rattus norvegicus; test: Percentage of animals failing to emit 50 lever presses within 15 min in DOI trained rats at a compound dose of 2 mg/kg; type: functional; how it was run: as §2
# [6] = test system: Rattus norvegicus; test: Percentage of animals failing to emit 50 lever presses within 15 min in DOI trained rats at a compound dose of 4 mg/kg; type: functional; how it was run: as §2
# [7] = test system: Rattus norvegicus; test: Percentage of animals failing to emit 50 lever presses within 15 min in LSD trained rats at a compound dose of 0.5 mg/kg; type: functional; how it was run: as §2
# [8] = test system: Rattus norvegicus; test: Percentage of animals failing to emit 50 lever presses within 15 min in LSD trained rats at a compound dose of 1.0 mg/kg; type: functional; how it was run: as §2
# [9] = test system: Rattus norvegicus; test: Percentage of animals failing to emit 50 lever presses within 15 min in LSD trained rats at a compound dose of 16 mg/kg; type: functional; how it was run: as §2
# [10] = test system: Rattus norvegicus; test: Percentage of animals failing to emit 50 lever presses within 15 min in LSD trained rats at a compound dose of 2.0 mg/kg; type: functional; how it was run: as §2
# [11] = test system: Rattus norvegicus; test: Percentage of animals failing to emit 50 lever presses within 15 min in LSD trained rats at a compound dose of 4.0 mg/kg; type: functional
# How it was run: (§3)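 Two-lever drug discrimination in male Sprague–Dawley rats (200–220 g at start), trained against saline on LSD tartrate (0.08 mg/kg), DOI HCl (0.4 mg/kg) or LY293284 (0.025 mg/kg). FR50 food-pellet reinforcement, levers counterbalanced, 15-min sessions at 22–24 °C. %D is the share of tested rats not completing 50 lever presses within 15 min.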
# [12] = test system: Rattus norvegicus; test: Percentage of animals failing to emit 50 lever presses within 15 min in […] trained rats at a compound dose of 2 mg/kg; type: functional; how it was run: as §3
# [13] = test system: Rattus norvegicus; test: Percentage of animals failing to emit 50 lever presses within 15 min in […] trained rats at a compound dose of 4 mg/kg; type: functional; how it was run: as §3
# [14] = test system: Rattus norvegicus; test: Percentage of animals emitting >80% of lever presses in DOI trained rats at a compound dose of 50.6 uM/Kg; type: functional; how it was run: as §2
# [15] = test system: Rattus norvegicus; test: Percentage of animals emitting >80% of lever presses in LSD trained rats at a compound dose of 25.3 uM/Kg; type: functional; how it was run: as §2
# [16] = test system: Rattus norvegicus; test: Percentage of animals emitting >80% of lever presses in LSD trained rats at a compound dose of 3.16 uM/Kg; type: functional; how it was run: as §2
# [17] = test system: Rattus norvegicus; test: Percentage of animals emitting >80% of lever presses in […] trained rats at a compound dose of 12.6 uM/Kg; type: functional; how it was run: as §2
# [18] = test system: Rattus norvegicus; test: Percentage of animals emitting >80% of lever presses in […] trained rats at a compound dose of 50.6 uM/Kg; type: functional; how it was run: as §2
# [19] = test system: Rattus norvegicus; test: Percentage of animals emitting >80% of lever presses in […] trained rats at a compound dose of 6.32 uM/Kg; type: functional; how it was run: as §2
# [20] = test system: Rattus norvegicus; test: Percentage of animals emitting >80% of lever presses in LSD trained rats at a compound dose of 12.6 uM/Kg; type: functional; how it was run: as §2
# 5-hydroxytryptamine receptor 2A, sequence (P28223 whole entry): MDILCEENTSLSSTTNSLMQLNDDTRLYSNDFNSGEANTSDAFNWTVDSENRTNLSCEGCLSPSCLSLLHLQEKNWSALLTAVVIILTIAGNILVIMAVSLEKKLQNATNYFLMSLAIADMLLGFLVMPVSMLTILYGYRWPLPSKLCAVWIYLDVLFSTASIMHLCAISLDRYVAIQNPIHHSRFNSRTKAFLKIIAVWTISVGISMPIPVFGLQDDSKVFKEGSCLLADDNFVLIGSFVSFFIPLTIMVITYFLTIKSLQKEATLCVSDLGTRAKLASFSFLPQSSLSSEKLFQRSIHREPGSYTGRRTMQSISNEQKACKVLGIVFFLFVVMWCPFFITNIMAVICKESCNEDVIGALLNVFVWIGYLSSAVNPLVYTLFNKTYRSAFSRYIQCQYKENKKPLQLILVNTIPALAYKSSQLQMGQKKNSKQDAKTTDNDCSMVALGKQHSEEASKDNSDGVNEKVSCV
structure (smiles),measurement,setting,value
CN(C)CCc1c[nH]c2sccc12,Ki,[1],106 nM
same,Ki,[2],102 nM
same,Ki,[3],483 nM
same,D,[4],50%
same,D,[5],0%
same,D,[6],0%
same,D,[7],22%
same,D,[8],0%
same,D,[9],50%
same,D,[10],0%
same,D,[11],0%
same,D,[12],0%
same,D,[13],0%
same,SDL,[14],0%
same,SDL,[15],9%
same,SDL,[16],7.7%
same,SDL,[17],67%
same,SDL,[18],83%
same,SDL,[19],10%
same,SDL,[20],16.7%
